Assay results: ChEMBL document CHEMBL4706701, “Synthesis and biological activity of selenopsammaplin A and its analogues as antitumor agents with DOT1L inhibitory activity” (Bioorg Med Chem, 2021)
Calls of active or inactive are those of the source. The calls are words filed in the database; no cut-off is given here.

Key:
[1] = system: A549; assay: Cytotoxicity against human A549 cells assessed as reduction in cell viability by SRB assay; format: functional, cell-based
In short: (§1)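 Cells seeded in 96-well plates and exposed to compounds for the stated times. Zero-day controls were incubated 30 min. Cells were fixed and stained with 0.4% SRB in 1% acetic acid, and bound dye was dissolved in 10 mM Tris (pH 10.0). A515 was read, and IC50 was calculated by non-linear regression.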

[2] = system: HCT-116; assay: Cytotoxicity against human HCT-116 cells assessed as reduction in cell viability by SRB assay; format: functional, cell-based; in short: as §1
[3] = system: MDA-MB-231; assay: Cytotoxicity against human MDA-MB-231 cells assessed as reduction in cell viability by SRB assay; format: functional, cell-based; in short: as §1
[4] = system: SK-HEP1; assay: Cytotoxicity against human SK-HEP1 cells assessed as reduction in cell viability by SRB assay; format: functional, cell-based; in short: as §1
[5] = system: SNU-638; assay: Cytotoxicity against human SNU-638 cells assessed as reduction in cell viability by SRB assay; format: functional, cell-based; in short: as §1
[6] = target: Histone-lysine N-methyltransferase, H3 lysine-79 specific (Homo sapiens) (UniProt Q8TEK3); assay: Inhibition of human N-terminal GST-tagged DOT1L (2 to 416 residues) expressed in Escherichia coli at 200 nM using DOT1L substrate measured after 2 hrs in presence of SAM by ELISA
Chain of Histone-lysine N-methyltransferase, H3 lysine-79 specific (Homo sapiens) (Q8TEK3 whole entry, looked up, the tested form may be a part): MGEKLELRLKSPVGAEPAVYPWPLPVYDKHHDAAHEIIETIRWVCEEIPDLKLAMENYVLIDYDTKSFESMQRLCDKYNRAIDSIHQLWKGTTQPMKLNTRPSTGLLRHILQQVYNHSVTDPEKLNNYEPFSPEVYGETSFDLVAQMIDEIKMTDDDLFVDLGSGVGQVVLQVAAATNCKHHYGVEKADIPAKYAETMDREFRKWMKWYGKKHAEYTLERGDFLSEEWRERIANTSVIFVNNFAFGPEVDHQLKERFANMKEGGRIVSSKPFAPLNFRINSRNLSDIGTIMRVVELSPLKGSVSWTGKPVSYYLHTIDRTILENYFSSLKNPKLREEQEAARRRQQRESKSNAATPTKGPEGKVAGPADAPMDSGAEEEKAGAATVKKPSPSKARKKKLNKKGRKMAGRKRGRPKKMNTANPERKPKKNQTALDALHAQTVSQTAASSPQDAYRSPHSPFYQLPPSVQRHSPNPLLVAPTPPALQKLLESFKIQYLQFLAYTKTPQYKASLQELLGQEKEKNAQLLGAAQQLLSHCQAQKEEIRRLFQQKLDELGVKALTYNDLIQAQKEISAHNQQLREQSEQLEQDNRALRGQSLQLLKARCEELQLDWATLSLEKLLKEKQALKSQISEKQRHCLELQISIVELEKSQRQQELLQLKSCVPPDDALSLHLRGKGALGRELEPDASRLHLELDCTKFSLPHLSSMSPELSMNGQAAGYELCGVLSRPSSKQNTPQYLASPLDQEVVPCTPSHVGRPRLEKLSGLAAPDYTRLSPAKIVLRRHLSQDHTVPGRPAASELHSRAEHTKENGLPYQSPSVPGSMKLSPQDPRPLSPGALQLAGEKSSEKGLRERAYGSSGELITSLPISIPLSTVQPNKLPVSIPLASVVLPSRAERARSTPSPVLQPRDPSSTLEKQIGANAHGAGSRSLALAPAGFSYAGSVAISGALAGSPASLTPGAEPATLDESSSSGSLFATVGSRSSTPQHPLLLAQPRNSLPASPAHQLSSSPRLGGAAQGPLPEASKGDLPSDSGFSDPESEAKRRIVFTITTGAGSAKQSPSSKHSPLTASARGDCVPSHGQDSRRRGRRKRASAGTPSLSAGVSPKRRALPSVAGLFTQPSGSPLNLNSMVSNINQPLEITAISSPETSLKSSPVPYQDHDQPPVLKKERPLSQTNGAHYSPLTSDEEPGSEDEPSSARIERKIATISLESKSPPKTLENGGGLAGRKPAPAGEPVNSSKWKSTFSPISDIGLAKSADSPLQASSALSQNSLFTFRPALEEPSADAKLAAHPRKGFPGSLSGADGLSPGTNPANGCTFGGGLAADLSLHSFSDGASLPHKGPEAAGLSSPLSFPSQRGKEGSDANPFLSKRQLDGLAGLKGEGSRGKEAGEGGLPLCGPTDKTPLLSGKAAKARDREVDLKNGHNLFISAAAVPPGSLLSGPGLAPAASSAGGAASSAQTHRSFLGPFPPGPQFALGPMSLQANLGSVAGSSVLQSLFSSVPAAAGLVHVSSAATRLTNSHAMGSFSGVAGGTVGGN
In short: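 Cell-free DOT1L enzyme activity assay using 500 ng DOT1L per well. Compound was incubated 2 h before read-out. EPZ-5676 (100 nM) was the positive control. Mean ± SD (n = 3), representative of three separate experiments.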

[7] = target: Histone-lysine N-methyltransferase, H3 lysine-79 specific (Homo sapiens) (UniProt Q8TEK3); assay: Inhibition of DOT1L in human MDA-MB-231 cells assessed as down regulation of H3K79me2 expression at 200 nM by Western blot analysis; format: cell-based
In short: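 MDA-MB-231 lysates were made in 2× SDS sample buffer with vanadate and fluoride. 5-20 μg protein was run on 8–15% SDS-PAGE and blotted to PVDF. Membranes were blocked in 5% BSA, probed for H3K79me2 with total histone H3, and detected by ECL. Mean ± SD (n = 3), representative of three separate experiments.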

[8] = target: Histone-lysine N-methyltransferase, H3 lysine-79 specific (Homo sapiens) (UniProt Q8TEK3); assay: Inhibition of DOT1L in human MDA-MB-231 cells assessed as effect on H3K4 methylation at 200 nM by Western blot analysis; format: cell-based
In short: (§2)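 MDA-MB-231 cell lysates in 2× SDS buffer, protein by BCA; 5–20 μg on 8–15% SDS-PAGE, transferred to PVDF, BSA-blocked and probed with antibodies to H3K4me2, H3K27me2, H3K36me2, H3K79me2 and total histone H3; ECL detection. Mean ± SD (n = 3), three separate experiments.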

[9] = target: Histone-lysine N-methyltransferase, H3 lysine-79 specific (Homo sapiens) (UniProt Q8TEK3); assay: Inhibition of DOT1L in human MDA-MB-231 cells assessed as effect on H3K27 methylation at 200 nM by Western blot analysis; format: cell-based; in short: as §2
[10] = target: Histone-lysine N-methyltransferase, H3 lysine-79 specific (Homo sapiens) (UniProt Q8TEK3); assay: Inhibition of DOT1L in human MDA-MB-231 cells assessed as effect on H3K36 methylation at 200 nM by Western blot analysis; format: cell-based; in short: as §2
[11] = target: Histone-lysine N-methyltransferase, H3 lysine-79 specific (Homo sapiens) (UniProt Q8TEK3); assay: Inhibition of DOT1L in human MDA-MB-231 cells assessed as effect on histone H3 methylation at 200 nM by Western blot analysis; format: cell-based; in short: as §2
[12] = system: MDA-MB-231; assay: Antimigratory activity in human MDA-MB-231 cells assessed as suppression of wound closure at 400 nM after 24 hrs by microscopic analysis; format: functional, cell-based
In short: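 MDA-MB-231 monolayers at 80–90% confluence scratched with a pipette tip, washed with PBS, then kept 24 h in medium with 1% FBS plus compound at various concentrations. Wounds photographed at 0 and 24 h; area measured by image analysis and expressed as wound healing (%) relative to the 0 h area. Mean ± SD (n = 3), three separate experiments.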

[13] = system: MDA-MB-231; assay: Antiinvasive activity in human MDA-MB-231 cells assessed as reduction in cell invasion through matrigel-coated chamber at 400 nM after 24 hrs by diff-quik staining based microscopic analysis; format: functional
In short: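 MDA-MB-231 cells pretreated with compound (50–400 nM) for 24 h, harvested into serum-free medium and plated at 0.5–1 × 10⁶ cells/chamber on transwell inserts (8 μm pores) coated with type I collagen and 1:20 Matrigel/PBS; 30% FBS medium as chemoattractant below. After 24 h, invaded cells fixed, Diff-Quik stained, counted in 5 random fields at 200×; three separate experiments.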

[14] = Toxicity in human MDA-MB-231 cells xenografted BALB/c nu mouse assessed as body weight loss at 5 mg/kg, ip administered thrice per week for 38 days measured once per week during compound dosing; format: organism-based; conditions: in vivo, 912 h, time 38 day
In short: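 Female BALB/c-nu mice (5–6 wk) given 1 × 10⁷ luciferase-expressing MDA-MB-231 cells in 50:50 DMEM/Matrigel into the fourth fat pad; randomized after 10 days (six per group). Dosed ip in EtOH/Cremophor/saline (5:5:90) three times weekly for 38 days. Tumor L, W, H measured by caliper, volume = LWH/2; body weight weekly; tumors excised and weighed at termination.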

[15] = system: MCF-10A; assay: Cytotoxicity against human MCF-10A cells assessed as reduction in cell viability by SRB assay; format: cell-based; in short: as §1
[16] = Selectivity ratio of IC50 for human MCF-10A cells to IC50 for human A549 cells; format: toxicity; conditions: MCF-10A cells versus A549 cells, read-out: Ratio IC50
[17] = Selectivity ratio of IC50 for human MCF-10A cells to IC50 for human HCT-116 cells; format: toxicity; conditions: MCF-10A cells versus HCT-116 cells, read-out: Ratio IC50
[18] = Selectivity ratio of IC50 for human MCF-10A cells to IC50 for human MDA-MB-231 cells; format: toxicity; conditions: MCF-10A cells versus MDA-MB-231 cells, read-out: Ratio IC50
[19] = Selectivity ratio of IC50 for human MCF-10A cells to IC50 for human SK-HEP1 cells
In short: (§3)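 Cytotoxicity by SRB assay: cells seeded in 96-well plates and treated with compounds; fixed, stained with 0.4% SRB in 1% acetic acid, dye dissolved in 10 mM Tris (pH 10.0), absorbance read at 515 nm. IC50 by non-linear regression, means of at least three experiments; ratio of MCF10A IC50 to cancer-line IC50.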

[20] = Selectivity ratio of IC50 for human MCF-10A cells to IC50 for human SNU-638 cells; in short: as §3

| Compound | IC50 [1] | IC50 [2] | IC50 [3] | IC50 [4] | IC50 [5] | inhibition [6] | H3K79me2 downregulation (active/not active) [7] | also measured |
| --- | --- | --- | --- | --- | --- | --- | --- | --- |
| O=C(NCC[Se][Se]CCNC(=O)/C(Cc1ccc([N+](=O)[O-])cc1)=N/O)/C(Cc1ccc([N+](=O)[O-])cc1)=N/O | 90 nM | 90 nM | 90 nM | 170 nM | 60 nM | Active | Active |  |
| O=C(NCCSSCCNC(=O)/C(Cc1ccc(O)c(Br)c1)=N/O)/C(Cc1ccc(O)c(Br)c1)=N/O [PSAMMAPLIN A] | 1760 nM | 610 nM | 1310 nM | 1290 nM | 560 nM | inactive |  | inhibition [8]: inactive; inhibition [9]: inactive; inhibition [10]: inactive; inhibition [11]: inactive; Activity [12]: inactive; Activity [13]: inactive |
| O=C(NCC[Se][Se]CCNC(=O)/C(Cc1ccc(O)c(Cl)c1)=N/O)/C(Cc1ccc(O)c(Cl)c1)=N/O | 20 nM | 10 nM | 170 nM | 110 nM | 10 nM | Active | Active |  |
| O=C(NCC[Se][Se]CCNC(=O)/C(Cc1ccc(OCc2ccccc2)cc1)=N/O)/C(Cc1ccc(OCc2ccccc2)cc1)=N/O | 140 nM | 100 nM | 140 nM | 280 nM | 410 nM | Active | Active |  |
| CC(=O)O[C@H]1C(=O)[C@@]2(C)[C@H]([C@H](OC(=O)c3ccccc3)[C@]3(O)C[C@H](OC(=O)[C@H](O)[C@@H](NC(=O)c4ccccc4)c4ccccc4)C(C)=C1C3(C)C)[C@]1(OC(C)=O)CO[C@@H]1C[C@@H]2O [PACLITAXEL] |  |  |  |  |  |  |  | Activity [14]: Toxic |
| O=C(NCC[Se][Se]CCNC(=O)/C(Cc1ccc(O)c(F)c1)=N/O)/C(Cc1ccc(O)c(F)c1)=N/O | 20 nM | 10 nM | 190 nM | 130 nM | 20 nM | Active | Active |  |
| O=C(NCC[Se][Se]CCNC(=O)/C(Cc1ccc(F)cc1)=N/O)/C(Cc1ccc(F)cc1)=N/O | 100 nM | 110 nM | 130 nM | 140 nM | 70 nM |  |  |  |
| O=C(NCC[Se][Se]CCNC(=O)/C(Cc1ccc(Br)cc1)=N/O)/C(Cc1ccc(Br)cc1)=N/O | 310 nM | 170 nM | 390 nM | 310 nM | 150 nM |  | Active |  |
| CCOc1ccc(C/C(=N\O)C(=O)NCC[Se][Se]CCNC(=O)/C(Cc2ccc(OCC)cc2)=N/O)cc1 | 50 nM | 70 nM | 200 nM | 180 nM | 30 nM | Active | Active |  |
| O=C(NCC[Se][Se]CCNC(=O)/C(Cc1ccc(Cl)c(Cl)c1)=N/O)/C(Cc1ccc(Cl)c(Cl)c1)=N/O | 280 nM | 520 nM | 250 nM | 320 nM | 180 nM |  | Active |  |
| O=C(NCC[Se][Se]CCNC(=O)/C(Cc1ccc(F)c(F)c1)=N/O)/C(Cc1ccc(F)c(F)c1)=N/O | 330 nM | 180 nM | 420 nM | 270 nM | 50 nM |  | Active |  |
| COc1cc([C@@H]2c3cc4c(cc3[C@@H](O[C@@H]3O[C@@H]5CO[C@@H](C)O[C@H]5[C@H](O)[C@H]3O)[C@H]3COC(=O)[C@H]23)OCO4)cc(OC)c1O [ETOPOSIDE] |  | 1200 nM | 8700 nM | 400 nM | 200 nM |  |  |  |
| CC(C)(C)c1ccc(C/C(=N\O)C(=O)NCC[Se][Se]CCNC(=O)/C(Cc2ccc(C(C)(C)C)cc2)=N/O)cc1 | 100 nM | 130 nM | 100 nM | 190 nM | 280 nM | Active | Active |  |
| O=C(NCC[Se][Se]CCNC(=O)/C(Cc1ccc(Cl)cc1)=N/O)/C(Cc1ccc(Cl)cc1)=N/O | 250 nM | 280 nM | 330 nM | 330 nM | 220 nM |  | Active |  |
| O=C(NCC[Se][Se]CCNC(=O)/C(Cc1ccc2ccccc2c1)=N/O)/C(Cc1ccc2ccccc2c1)=N/O | 380 nM | 120 nM | 190 nM | 170 nM | 270 nM |  | inactive |  |
| O=C(NCC[Se][Se]CCNC(=O)/C(Cc1ccc(O)c(Br)c1)=N/O)/C(Cc1ccc(O)c(Br)c1)=N/O | 30 nM | 10 nM | 160 nM | 210 nM | 20 nM | Active | Active | IC50 [15]: 16100 nM; selectivity ratio [16]: > 100; selectivity ratio [17]: > 100; selectivity ratio [18]: > 100; Ratio IC50 [19]: 77; Ratio IC50 [20]: >100 |
